# Measurements taken from ChEMBL document CHEMBL4014347, “Targeting Mycolic Acid Transport by Indole-2-carboxamides for the Treatment of Mycobacterium abscessus Infections” (J Med Chem, 2017).
# Calls of active or inactive are those of the source. The rule behind the calls is not given here.
# Legend:
# [1] = tested on: Mycobacteroides abscessus; experiment: Antibacterial activity against CF patient derived Mycobacterium abscessus subsp. abscessus smooth variant after 3 to 5 days by two fold serial dilution method; type: functional
# Procedure, shortened: (§1)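 Broth microdilution in cation-adjusted Mueller−Hinton broth per CLSI; inoculum 5 × 10^6 CFU/mL of exponential-phase bacteria; two-fold serial dilutions, solvent-only wells as control; 30 °C for 3−5 days; MIC read visually and confirmed by absorbance at 560 nm; triplicate on three independent occasions.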
# Liver = experiment: Intrinsic clearance in rat liver microsomes at 0.5 uM in presence of NADPH by LC-MS/MS analysis; type: ADME, microsome
# Procedure, shortened: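 Compound (0.5 μM) incubated with mouse or rat liver microsomes plus NADPH regenerating system; aliquots every 3 min over 30 min analysed for parent by LC-MS/MS; monoexponential decay rate normalized to microsomal protein, expressed as mL/min/g liver.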
# [2] = tested on: Mycobacteroides abscessus; experiment: Inhibition of MmpL3 A309P mutant in Mycobacterium abscessus CIP104536 smooth variant harboring pMV261 MAB_4508_A309P mutant assessed as reduction in trehalose monomycolate transport at 6.2 ug/ml preincubated for 1 hr followed by [14C]acetic acid addition measured after 2 hrs by TLC based autoradiography analysis
# Procedure, shortened: (§2)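 Exponential cultures in 7H9 with OADC exposed to increasing drug concentrations for 1 h at 37 °C with agitation, then labelled with 1 μCi/mL [14C]acetate (56 mCi/mmol) for 2 h; apolar lipids (TMM, TDM) run on TLC in chloroform/methanol/water 40:8:1; MAME and arabinogalactan-bound mycolates in petroleum ether/acetone 95:5; autoradiography.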
# [3] = tested on: Mycobacteroides abscessus; experiment: Effect on de novo mycolic acid biosynthesis in Mycobacterium abscessus CIP104536 smooth variant at 6.2 ug/ml preincubated for 1 hr followed by [14C]acetic acid addition measured after 2 hrs by TLC based autoradiography analysis; type: functional; procedure, shortened: as §2
# [4] = tested on: Mycobacteroides abscessus; experiment: Antibacterial activity against CF patient derived Mycobacterium abscessus subsp. massiliense isolate 210 rough variant after 3 to 5 days by two fold serial dilution method; type: functional; procedure, shortened: as §1
# CYP2C9 = CYP2C9 (Homo sapiens, UniProt P11712); experiment: Inhibition of CYP2C9 in human liver microsomes preincubated for 5 mins followed by NADPH addition at 10 uM measured after 10 mins by LC-MS/MS analysis relative to control; type: ADME
# CYP2C9, sequence (P11712 whole entry): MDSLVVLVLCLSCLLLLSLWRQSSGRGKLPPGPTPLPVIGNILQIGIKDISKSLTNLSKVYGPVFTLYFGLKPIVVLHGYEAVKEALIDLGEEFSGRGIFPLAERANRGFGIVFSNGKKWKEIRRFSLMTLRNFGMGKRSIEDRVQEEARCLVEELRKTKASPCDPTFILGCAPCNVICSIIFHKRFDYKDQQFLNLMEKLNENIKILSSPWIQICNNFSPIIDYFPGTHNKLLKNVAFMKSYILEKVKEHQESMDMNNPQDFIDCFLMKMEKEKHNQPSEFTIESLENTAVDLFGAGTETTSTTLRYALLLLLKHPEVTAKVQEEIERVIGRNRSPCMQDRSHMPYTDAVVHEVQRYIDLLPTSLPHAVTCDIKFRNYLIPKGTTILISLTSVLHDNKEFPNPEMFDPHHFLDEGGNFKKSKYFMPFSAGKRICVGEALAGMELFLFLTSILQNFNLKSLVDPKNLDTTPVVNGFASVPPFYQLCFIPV
# [5] = Protein binding in mouse plasma at 5 uM after 10 mins by LC-MS/MS analysis; type: ADME, cell-free; conditions: read-out: PPB (converted)
# Procedure, shortened: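 Ultracentrifugation method: 5 μM compound in mouse or rat plasma (from DMSO stock), 10 min at 37 °C; total concentration from incubated plasma, unbound from middle-layer supernatant after 200000g for 4.5 h; niflumic acid internal standard, acetonitrile, filtered, LC-MS/MS.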
# [6] = tested on: Mycobacteroides abscessus; experiment: Antibacterial activity against Addison's disease patient derived Mycobacterium abscessus subsp. massiliense isolate CIP108297 rough variant after 3 to 5 days by two fold serial dilution method; type: functional; procedure, shortened: as §1
# [7] = tested on: Mycobacteroides abscessus; experiment: Antibacterial activity against Mycobacterium abscessus CIP_PIPD1 harboring MAB_4508 g925c/A309P mutant after 3 to 5 days by two fold serial dilution method; type: functional; procedure, shortened: as §1
# [8] = tested on: Mycobacteroides abscessus; experiment: Antibacterial activity against CF patient derived Mycobacterium abscessus subsp. massiliense isolate 107 smooth variant after 3 to 5 days by two fold serial dilution method; type: functional; procedure, shortened: as §1
# [9] = tested on: Mycobacteroides abscessus; experiment: Antibacterial activity against CF patient derived Mycobacterium abscessus subsp. massiliense isolate 111 smooth variant after 3 to 5 days by two fold serial dilution method; type: functional; procedure, shortened: as §1
# [10] = Antibacterial activity against CF patient derived Mycobacterium abscessus subsp. bolletii isolate 108 rough variant after 3 to 5 days by two fold serial dilution method; type: functional; conditions: Mycobacteroides abscessus; procedure, shortened: as §1
# CYP2D6 = CYP2D6 (Homo sapiens, UniProt P10635); experiment: Inhibition of CYP2D6 in human liver microsomes preincubated for 5 mins followed by NADPH addition at 10 uM measured after 10 mins by LC-MS/MS analysis relative to control; type: ADME
# CYP2D6, sequence (P10635 whole entry): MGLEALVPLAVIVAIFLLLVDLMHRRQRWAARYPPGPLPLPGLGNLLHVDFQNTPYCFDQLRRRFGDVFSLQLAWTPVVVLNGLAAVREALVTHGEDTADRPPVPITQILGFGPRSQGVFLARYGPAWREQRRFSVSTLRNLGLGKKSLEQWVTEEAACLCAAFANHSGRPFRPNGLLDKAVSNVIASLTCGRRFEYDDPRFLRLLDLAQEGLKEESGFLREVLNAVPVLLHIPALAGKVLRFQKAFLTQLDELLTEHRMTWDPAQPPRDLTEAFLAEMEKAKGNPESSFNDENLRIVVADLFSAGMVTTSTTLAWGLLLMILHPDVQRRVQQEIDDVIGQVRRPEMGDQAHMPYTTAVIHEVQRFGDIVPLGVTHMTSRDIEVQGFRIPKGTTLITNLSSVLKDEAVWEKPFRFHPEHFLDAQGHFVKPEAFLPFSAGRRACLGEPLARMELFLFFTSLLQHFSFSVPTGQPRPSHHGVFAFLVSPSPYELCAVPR
# [11] = Antibacterial activity against Mycobacterium abscessus subsp. bolletii isolate CIP108541 smooth variant after 3 to 5 days by two fold serial dilution method; type: functional; conditions: Mycobacteroides abscessus; procedure, shortened: as §1
# [12] = tested on: Mycobacteroides abscessus; experiment: Antibacterial activity against Mycobacterium abscessus CIP104536 smooth variant assessed as reduction in viable colony forming unit at […] after 4 days by time-kill assay; type: functional
# Salmonella typhimurium [13] = experiment: Mutagenicity in Salmonella typhimurium TA98 assessed as increase in revertant colonies at 0.24 to 500 ug/well after 72 hrs by Ames test relative to control; type: toxicity; conditions: salmonella enterica subsp. enterica serovar typhimurium
# Procedure, shortened: (§3)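 Reverse mutation at histidine locus in S. typhimurium TA98 (frameshift) and TA100 (base-pair substitution), with and without S9; 0.24−500 μg/well; 37 ± 2 °C for 72 h, triplicates; DMSO vehicle; sodium azide, 2-nitrofluorene, 2-aminoanthracene positive controls; positive if revertants rise ≥2-fold over negative control dose-dependently.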
# Salmonella typhimurium [14] = experiment: Mutagenicity in Salmonella typhimurium TA98 in presence of rat liver S9 fraction assessed as increase in revertant colonies at 0.24 to 500 ug/well after 72 hrs by Ames test relative to control; type: toxicity; conditions: salmonella enterica subsp. enterica serovar typhimurium, s9, 72 h; procedure, shortened: as §3
# [15] = tested on: Mycobacteroides abscessus; experiment: Inhibition of MmpL3 in Mycobacterium abscessus CIP104536 smooth variant assessed as reduction in arabinogalactan mycolation preincubated for 1 hr followed by [14C]acetic acid addition measured after 2 hrs by TLC based autoradiography analysis; procedure, shortened: as §2
# [16] = tested on: Mycobacteroides abscessus; experiment: Antibacterial activity against CF patient derived Mycobacterium abscessus subsp. massiliense isolate 100 smooth variant after 3 to 5 days by two fold serial dilution method; type: functional; procedure, shortened: as §1
# [17] = Permeability of the compound at 25 uM at pH 5 after 4 hrs by LC-MS based PAMPA; type: physicochemical; conditions: read-out: permeability
# Procedure, shortened: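 PAMPA: 25 μM compound in aqueous buffer at pH 7.4 or 5.0 (pH adjusted with NaOH) in donor plate, triplicate; acceptor membrane coated with GIT-0 lipid, acceptor sink buffer; 4 h at 25 ± 2 °C; donor and acceptor solutions analysed by LC-MS (UPLC).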
# [18] = Antibacterial activity against CF patient derived Mycobacterium abscessus subsp. bolletii isolate 97 smooth variant after 3 to 5 days by two fold serial dilution method; type: functional; conditions: Mycobacteroides abscessus; procedure, shortened: as §1
# [19] = tested on: Mycobacteroides abscessus; experiment: Inhibition of MmpL3 in Mycobacterium abscessus CIP104536 smooth variant assessed as increase in accumulation of trehalose monomycolate up to 6.2 ug/ml preincubated for 1 hr followed by [14C]acetic acid addition measured after 2 hrs by TLC based autoradiography analysis; procedure, shortened: as §2
# [20] = tested on: Mycobacteroides abscessus; experiment: Antibacterial activity against non CF patient derived Mycobacterium abscessus subsp. abscessus isolate 2587 smooth variant after 3 to 5 days by two fold serial dilution method; type: functional; procedure, shortened: as §1
smiles,measurement,setting,value
O=C(NC1CCCCCC1)c1cc2c(Cl)cc(Cl)cc2[nH]1,MIC,[1],0.125 µg/mL
same,CLH,Liver,6.3 mL/min/g
same,inhibition,[2],Active
same,Activity,[3],inactive
same,MIC,[4],0.125 µg/mL
same,"inhibition at 10 min, 10 µM",CYP2C9,6%
same,"fraction unbound at 10 min, 5 µM",[5],0.011
same,MIC,[6],0.125 µg/mL
same,MIC,[7],32 µg/mL
same,MIC,[8],0.25 µg/mL
same,MIC,[9],0.125 µg/mL
same,MIC,[10],0.25 µg/mL
same,"inhibition at 10 min, 10 µM",CYP2D6,10%
same,MIC,[11],0.125 µg/mL
same,Activity,[12],Active
same,fold change (FC),Salmonella typhimurium [13],< 2
same,fold change (FC),Salmonella typhimurium [14],< 2
same,inhibition,[15],Dose-dependent effect
same,MIC,[16],0.125 µg/mL
same,"Papp at 4 h, 25 µM",[17],0.3 ×10⁻⁶ cm/s
same,MIC,[18],0.125 µg/mL
same,inhibition,[19],Active
same,MIC,[20],0.125 µg/mL
